Source: ChEMBL document CHEMBL5120742, “Multi-target weapons: diaryl-pyrazoline thiazolidinediones simultaneously targeting VEGFR-2 and HDAC cancer hallmarks” (RSC Med Chem, 2021)
pIC50: −log10 of the molar value. Calls of active or inactive are those of the source. The calls are words filed in the database; no cut-off is given here.

Experiments:
[1] = target: T1, Vascular endothelial growth factor receptor 2 (Homo sapiens, UniProt P35968); assay: Inhibition of human VEGFR2 in HUVEC cells assessed as reduction in VEGFR2 phosphorylation at 10 uM incubated for 30 mins by anti-phospho VEGF Tyr 1175 antibody based assay relative to control; format: cell-based
T1 sequence (P35968 whole entry): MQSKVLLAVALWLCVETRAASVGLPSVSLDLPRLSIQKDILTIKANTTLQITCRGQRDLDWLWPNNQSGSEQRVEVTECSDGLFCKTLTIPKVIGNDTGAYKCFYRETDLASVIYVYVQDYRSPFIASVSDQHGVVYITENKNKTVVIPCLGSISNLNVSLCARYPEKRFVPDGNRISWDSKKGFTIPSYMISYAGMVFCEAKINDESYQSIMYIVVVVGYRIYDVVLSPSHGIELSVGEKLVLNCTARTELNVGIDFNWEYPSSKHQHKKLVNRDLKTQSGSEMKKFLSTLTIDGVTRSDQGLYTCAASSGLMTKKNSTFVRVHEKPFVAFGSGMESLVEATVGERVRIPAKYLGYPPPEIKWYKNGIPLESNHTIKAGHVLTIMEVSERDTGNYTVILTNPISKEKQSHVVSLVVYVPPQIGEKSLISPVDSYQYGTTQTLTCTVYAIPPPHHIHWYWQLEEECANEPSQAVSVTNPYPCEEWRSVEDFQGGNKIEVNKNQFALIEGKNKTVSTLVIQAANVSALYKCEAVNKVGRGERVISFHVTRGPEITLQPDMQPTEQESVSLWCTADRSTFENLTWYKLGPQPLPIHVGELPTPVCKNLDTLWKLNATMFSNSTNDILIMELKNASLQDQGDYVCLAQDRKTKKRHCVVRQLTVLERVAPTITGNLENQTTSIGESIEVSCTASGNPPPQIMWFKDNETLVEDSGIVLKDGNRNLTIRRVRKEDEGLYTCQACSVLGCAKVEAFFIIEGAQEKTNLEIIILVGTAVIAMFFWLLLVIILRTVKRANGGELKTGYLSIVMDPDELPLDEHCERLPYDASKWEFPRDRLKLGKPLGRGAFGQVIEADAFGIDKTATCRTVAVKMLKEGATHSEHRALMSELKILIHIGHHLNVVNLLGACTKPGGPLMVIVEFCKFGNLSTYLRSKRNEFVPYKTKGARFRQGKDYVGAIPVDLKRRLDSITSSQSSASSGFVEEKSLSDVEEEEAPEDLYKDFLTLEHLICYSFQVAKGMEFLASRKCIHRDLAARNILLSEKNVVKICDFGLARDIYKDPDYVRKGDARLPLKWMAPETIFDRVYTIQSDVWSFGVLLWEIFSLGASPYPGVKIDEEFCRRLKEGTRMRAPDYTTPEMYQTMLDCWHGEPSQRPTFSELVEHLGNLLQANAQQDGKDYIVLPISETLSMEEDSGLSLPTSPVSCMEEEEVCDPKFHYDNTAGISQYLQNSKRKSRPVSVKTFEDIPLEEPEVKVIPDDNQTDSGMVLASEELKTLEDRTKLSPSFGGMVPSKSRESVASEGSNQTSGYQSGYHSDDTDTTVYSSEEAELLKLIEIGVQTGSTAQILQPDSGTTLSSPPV
In short: (§1)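 HUVECs were seeded at 4000–5000 per well in DMEM with 10% FCS for 12 h, then held 24 h in serum. Compound (10 µM) was added with serum for 30 min at 37 °C. Cells were fixed in 4% formaldehyde and probed with anti-phospho-VEGFR Tyr1175 (1:1000), then an HRP secondary (1:5000). TMB signal was stopped with 2N H2SO4 and read at 450 nm. Percent inhibition is normalized to control.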

Histone deacetylase 4 [2] = target: T2, Histone deacetylase 4 (Homo sapiens, UniProt P56524); assay: Inhibition of recombinant human N-terminal His6-SUMO-tagged C-terminal SII-tagged HDAC4 expressed in Escherichia coli (BL21) DE3 pLysS cells assessed as residual activity at 50 uM using BocLys(trifluoroacetyl)-AMC as substrate incubated for 30 mins by fluorescence assay relative to control
T2 sequence (P56524 whole entry): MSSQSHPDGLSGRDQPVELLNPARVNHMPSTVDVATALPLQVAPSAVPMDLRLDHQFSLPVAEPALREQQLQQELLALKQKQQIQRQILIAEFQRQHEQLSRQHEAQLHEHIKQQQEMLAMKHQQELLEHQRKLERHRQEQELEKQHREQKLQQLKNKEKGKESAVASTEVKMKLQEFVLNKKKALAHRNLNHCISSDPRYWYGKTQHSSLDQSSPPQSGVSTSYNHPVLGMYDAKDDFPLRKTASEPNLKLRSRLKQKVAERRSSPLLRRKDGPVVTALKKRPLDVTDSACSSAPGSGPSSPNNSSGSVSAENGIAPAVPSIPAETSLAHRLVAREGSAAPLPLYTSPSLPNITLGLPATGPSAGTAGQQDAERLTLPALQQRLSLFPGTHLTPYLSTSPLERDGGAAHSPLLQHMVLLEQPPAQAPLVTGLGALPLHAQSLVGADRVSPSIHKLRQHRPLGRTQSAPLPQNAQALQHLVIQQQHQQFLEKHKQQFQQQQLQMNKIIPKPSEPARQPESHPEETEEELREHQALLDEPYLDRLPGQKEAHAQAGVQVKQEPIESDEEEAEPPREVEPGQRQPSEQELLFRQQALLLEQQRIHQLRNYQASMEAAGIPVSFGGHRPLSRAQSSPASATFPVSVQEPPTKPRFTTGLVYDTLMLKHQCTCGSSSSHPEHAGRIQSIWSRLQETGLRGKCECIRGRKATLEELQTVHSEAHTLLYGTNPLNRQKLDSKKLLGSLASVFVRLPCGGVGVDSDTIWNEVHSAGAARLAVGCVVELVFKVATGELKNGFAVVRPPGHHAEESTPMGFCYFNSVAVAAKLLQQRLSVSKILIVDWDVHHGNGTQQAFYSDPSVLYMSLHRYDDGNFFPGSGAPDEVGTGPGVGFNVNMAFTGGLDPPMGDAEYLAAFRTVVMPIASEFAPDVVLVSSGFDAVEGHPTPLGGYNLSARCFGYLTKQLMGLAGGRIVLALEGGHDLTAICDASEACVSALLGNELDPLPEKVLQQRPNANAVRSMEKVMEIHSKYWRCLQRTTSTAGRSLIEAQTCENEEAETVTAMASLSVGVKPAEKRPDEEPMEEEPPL
In short: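 Catalytic-domain HDAC4 (His6-SUMO/SII-tagged) and full-length codon-optimized human HDAC8 were expressed in E. coli BL21 DE3 pLysS from pET14b. Both were assayed in a two-step fluorogenic format with Boc-Lys(trifluoroacetyl)-AMC, followed by trypsin development. Compounds were screened first at 50 µM for residual activity.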

Histone deacetylase 7 = target: T3, Histone deacetylase 7 (Homo sapiens, UniProt Q8WUI4); assay: Inhibition of recombinant human N-terminal GST-tagged HDAC7 (518 to end residues) expressed in baculovirus infected sf9 insect cells using BocLys(trifluoroacetyl)-AMC as substrate incubated for 30 mins by fluorescence assay
T3 sequence (Q8WUI4 whole entry): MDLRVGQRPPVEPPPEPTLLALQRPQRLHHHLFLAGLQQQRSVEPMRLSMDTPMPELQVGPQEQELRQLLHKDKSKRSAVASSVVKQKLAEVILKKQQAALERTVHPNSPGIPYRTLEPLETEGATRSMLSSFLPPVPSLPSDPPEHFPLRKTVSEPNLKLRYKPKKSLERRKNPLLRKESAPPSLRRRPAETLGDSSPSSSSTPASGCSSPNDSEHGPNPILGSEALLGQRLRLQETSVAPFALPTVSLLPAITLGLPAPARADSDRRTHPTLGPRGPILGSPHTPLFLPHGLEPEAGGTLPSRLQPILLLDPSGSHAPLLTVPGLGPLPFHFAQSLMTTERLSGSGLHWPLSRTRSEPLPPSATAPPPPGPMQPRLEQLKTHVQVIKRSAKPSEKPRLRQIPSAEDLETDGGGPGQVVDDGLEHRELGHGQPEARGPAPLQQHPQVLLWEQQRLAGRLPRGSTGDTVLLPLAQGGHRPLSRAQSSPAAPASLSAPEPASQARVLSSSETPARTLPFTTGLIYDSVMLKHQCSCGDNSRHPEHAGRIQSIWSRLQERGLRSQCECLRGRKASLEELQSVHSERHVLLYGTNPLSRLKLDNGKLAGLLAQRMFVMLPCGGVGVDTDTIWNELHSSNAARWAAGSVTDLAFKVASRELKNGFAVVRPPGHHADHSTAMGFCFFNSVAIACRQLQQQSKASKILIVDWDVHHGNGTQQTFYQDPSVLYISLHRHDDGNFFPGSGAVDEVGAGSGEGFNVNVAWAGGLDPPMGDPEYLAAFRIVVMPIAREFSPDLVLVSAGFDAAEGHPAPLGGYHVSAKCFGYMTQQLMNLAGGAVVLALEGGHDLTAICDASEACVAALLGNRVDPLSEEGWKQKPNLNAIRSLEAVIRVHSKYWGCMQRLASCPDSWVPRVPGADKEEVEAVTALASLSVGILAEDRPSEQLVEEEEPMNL
In short: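 Recombinant HDAC7 was tested in a two-step fluorogenic assay. Boc-Lys(trifluoroacetyl)-AMC serves as substrate, then trypsin releases the fluorophore.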

Histone deacetylase 4 [3] = target: T2, Histone deacetylase 4; assay: Binding affinity to recombinant human N-terminal His6-SUMO-tagged C-terminal SII-tagged HDAC4 expressed in Escherichia coli (BL21) DE3 pLysS cells assessed as melting temperature at 100 uM for 15 mins by thermal shift assay
In short: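 HDAC4 catalytic domain (His6-SUMO/SII, E. coli) at 3 µM was mixed with 100 µM compound in DMSO and held 15 min at 30 °C, then 60 min more at 30 °C. Temperature was stepped by 2 °C with 10 min holds and samples were taken at each step. Samples were centrifuged at 18000g, 4 °C, and the soluble protein was run on SDS-PAGE. Band intensities were fitted to a logistic function, and Tm is the inflection point.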

[4] = target: Histone deacetylase 3/Nuclear receptor corepressor 2 (HDAC3/NCoR2) (Homo sapiens, UniProt O15379); assay: Inhibition of C-terminal His-tagged recombinant human HDAC3 (1 to 428 residues)/N-terminal GST-tagged recombinant human NCoR2 (395 to 489 residues) co-expressed in baculovirus infected Sf9 cells using Boc-Lys(acetyl)-AMC as substrate incubated for 30 mins by fluorescence assay
In short: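 Two-step fluorogenic assay with recombinant HDAC1, 2, 3 or 6. Deacetylation of Boc-Lys(acetyl)-AMC is followed by trypsin conversion of the deacetylated product to a fluorescent signal.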

[5] = target: T1, Vascular endothelial growth factor receptor 2; assay: Inhibition of human VEGFR2 in HUVEC cells assessed as reduction in VEGFR2 phosphorylation incubated for 30 mins by anti-phospho VEGF Tyr 1175 antibody based assay; format: cell-based; in short: as §1
Gallus gallus = species on record: Gallus gallus; assay: Inhibition of angiogenesis in chicken chorioallantoic membrane assessed as reduction in number of branching capillaries at 1 to 10 ug/ul after 12 days in presence of human VEGF by stereomicroscopic analysis; settings: Embryo, dose 1-10 µg/microl, time 12.0 day
MCF7 = assay: Antiproliferative activity against human MCF7 cells assessed as reduction in cell viability after 48 hrs by MTT assay; format: functional, cell-based; settings: MCF7, 48 h
In short: (§2)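 MCF-7, K562, A549 and HT-29 lines were seeded in 96-well plates and kept overnight at 37 °C, 5% CO2, 95% humidity. They were then exposed to six concentrations (100 to 2.5) for 48 h. After PBS washes, MTT was added for 4 h at 37 °C and formazan was dissolved in DMSO. Absorbance was read at 570 nm. Survival is mean OD of treated wells over the negative control, and IC50 was derived from that.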

HT-29 = assay: Antiproliferative activity against human HT-29 cells assessed as reduction in cell viability after 48 hrs by MTT assay; format: functional, cell-based; settings: HT-29, 48 h; in short: as §2
K562 = assay: Antiproliferative activity against human K562 cells assessed as reduction in cell viability after 48 hrs by MTT assay; format: functional, cell-based; settings: K562, 48 h; in short: as §2
A549 = assay: Antiproliferative activity against human A549 cells assessed as reduction in cell viability after 48 hrs by MTT assay; format: functional, cell-based; settings: A549, 48 h; in short: as §2

inhibition [1] [%] | Activity (Histone deacetylase 4 [2]) [%] | pIC50 (Histone deacetylase 7) | Tm (Histone deacetylase 4 [3]) [°C] | pIC50 [4] | pIC50 [5] | pIC50 (MCF7) | pIC50 (HT-29) | pIC50 (K562) | pIC50 (A549) | Compound | inhibition (Gallus gallus)
22.4 | 13 | 5.17 | 57.3 | 4.96 |  |  |  |  |  | O=C1NC(=O)/C(=C\c2ccc(OCC(=O)N3N=C(c4ccc(F)cc4)CC3c3ccc(Cl)c(Cl)c3)cc2)S1 (centres undefined) | 
56.7 | 36 | < 4.30 |  | < 4.30 | 5.30 | 4.55 | 4.72 | 4.33 | 4.71 | O=C1NC(=O)/C(=C\c2ccc(OCC(=O)N3N=C(c4ccc(F)cc4)CC3c3ccco3)cc2)S1 (centres undefined) | Active
 | 5.9 | < 4.30 | 56.7 | 5.04 |  |  |  |  |  | O=C1NC(=O)/C(=C\c2ccc(OCC(=O)N3N=C(c4ccccc4)CC3c3ccc(Cl)c(Cl)c3)cc2)S1 (centres undefined) | 
